FLuc inh counter – firefly luciferase enzyme inhibitors, primary screen, artefact control for luciferase-based inhibitor screens, biochemical, luminescence, ATPLite | 10 min | Luciferin 4-monooxygenase (Photinus pyralis), P08659 | AID 1006, 2008 | actives 1.5% (n = 200,000) | inhibition, % at 10 µM;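 active means inhibition above about 50% when tested at 10 µM, limit read from the data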
Target sequence (P08659 whole entry, looked up): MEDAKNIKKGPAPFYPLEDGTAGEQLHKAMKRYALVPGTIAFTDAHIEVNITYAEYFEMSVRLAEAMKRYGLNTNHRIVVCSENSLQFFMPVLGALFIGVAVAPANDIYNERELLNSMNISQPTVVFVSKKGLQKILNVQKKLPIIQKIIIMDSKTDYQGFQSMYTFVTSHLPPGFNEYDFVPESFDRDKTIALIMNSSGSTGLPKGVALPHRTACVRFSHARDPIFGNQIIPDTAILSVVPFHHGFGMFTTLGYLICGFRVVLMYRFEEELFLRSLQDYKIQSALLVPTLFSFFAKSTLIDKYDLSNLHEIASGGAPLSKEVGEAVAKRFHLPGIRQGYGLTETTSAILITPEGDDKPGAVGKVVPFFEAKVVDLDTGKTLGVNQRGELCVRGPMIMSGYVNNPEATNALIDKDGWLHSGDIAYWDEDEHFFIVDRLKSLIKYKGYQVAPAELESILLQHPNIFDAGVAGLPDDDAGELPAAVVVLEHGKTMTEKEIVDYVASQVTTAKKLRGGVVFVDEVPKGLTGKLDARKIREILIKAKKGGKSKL
STAT1 act – STAT1 signaling activators, primary screen, cell-based, HTS, luciferase reporter; NIH 3T3 STAT1-luciferase reporter, IFN-gamma, luminescence; 100% = IFN-gamma alone, no compound; AID 932, 2007; activation (% of control), % at 5.5 µM; actives 2.6% (n = 200,000);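 active means activation above the screen-wide mean activation plus 3 SD, cut at about 130% in these data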;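 further: raw ratio to IFN-gamma control signal so 100% means no change and 0% no light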
FLuc act counter – FLuc activators, initial screening, artefact control for FLuc-dependent activation tests, biochemical, ATPlite luminescence; AID 1027, 2008; 200,000 tested, under 10 active; activation factor at 10 µM; ATPlite luciferase biochemical, 10 min; 0 = ATP-free wells, 1 = DMSO control;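 active means luciferase activation factor, scaled between plate controls, of at least 2 with compound at 10 µM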
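System: cell-free luciferase reagent; medium: PBS as buffer for the ATP substrate; doses: test compounds dosed from 2 mM stocks in 100% DMSO; incubation: 10 min, room temperature; measured by: luminescence from luciferase reaction; read-out: luciferase activation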
APP 5'UTR act – activators of APP 5'UTR luciferase reporter, primary screen, SH-SY5Y cells | SH-SY5Y APP 5'UTR luciferase reporter, luminescence; zero percent = DMSO vehicle wells | activation, % at 2 µM | actives 1% (n = 190,000) | AID 1276, 2008;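 active means activation above a set limit, based on mean plus 3 SD of controls, cut at about 140% in these data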
Pf gamet viab – late stage P. falciparum gametocyte viability inhibitors, primary screen, ATP luminescence, HTS. P. falciparum stage V gametocytes, 24 h. inhibition, % at 10.9 µM. actives 0.065% (n = 150,000);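 active means inhibition above the mean plus 3 SD of compounds within the control limits, set per campaign, cut at about 38% in these data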;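 further: 0% = DMSO wells and 100% = medium only without gametocytes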
NF-kB expr up – activators of NF-kB expression in neurons, primary screen, cell-based, HTS. human neuronal cells, NF-kB reporter expression; stronger effect = higher value. AID 1239, 2008. actives 1.6% (n = 190,000). fold change at 12.5 µM; in the data active means fold change above about 3.3
Numbers without * were called inactive; nt = no result shown. Hits are enriched below; roughly 3.5% of the tested compounds scored in any of these assays.

SMILES	FLuc inh counter	STAT1 act	FLuc act counter	APP 5'UTR act	Pf gamet viab	NF-kB expr up
COC(=O)CCC/C=C1/SCC(NC(=O)c2ccccc2)/C1=N/O (centres undefined)	-9.0	94.9	1.1	-5.8	5.1	0.78
O=C(Nc1nccs1)c1cc2c(s1)CCCCC2	93.7*	35.2	0.1	37.1	nt	1.38
COc1ccc(NC(=O)Nc2nc3c(s2)CCCC3)cc1	25.0	147.7*	0.8	149.9*	-14.4	4.91*
O=C(c1ccco1)n1c(=S)nc2ccccn21	68.4*	143.6*	0.3	86.6	nt	5.42*
O=C(N/N=C/c1ccc(-c2ccccc2Cl)o1)c1ccccc1	5.1	137.2*	0.9	30.4	8.6	1.24
COC(=O)c1ccccc1NC(=S)N(Cc1ccc2c(c1)OCO2)Cc1cc2ccc(OC)cc2[nH]c1=O	-0.9	113.5	1	-25.3	-9.8	0.33
O=C(Nc1ccc(N2CCCC(O)C2)cc1)c1snc2c(=O)[nH]cnc12 (centres undefined)	65.5*	101.4	0.3	nt	nt	1.3
COc1ccc(C(=O)Nc2ccc(N3CCCC3)cc2)cc1	24.6	100.6	0.8	20.1	-1.3	1.58
CCN(CC)c1ccc(C(=O)O)cc1	-3.5	87.7	1	11.9	nt	1.04
Cc1c(Br)c([N+](=O)[O-])nn1CC(=O)Nc1c(C)n(C)n(-c2ccccc2)c1=O	-11.1	102.5	1.1	-1.7	-8.5	0.91
Cc1noc(NS(=O)(=O)c2ccc(N/C=C/C(=O)c3cccnc3)cc2)c1C	-9.1	102.8	1.1	-12.1	nt	1.43
CCn1c([N+](=O)[O-])nc2c1c(=O)[nH]c(=O)n2C	-2.6	83.5	1	-0.8	10.9	4.81*
COCC(C)n1c(C)cc(C(=O)COC(=O)c2n[nH]c3ccccc23)c1C (centres undefined)	75.7*	115.8	0.2	143.0*	20.3	0.7
COC(=O)c1c(/N=C/N(C)C)sc2c1CCN(c1ncc(C(F)(F)F)cc1Cl)C2	-3.0	106.0	1	9.6	nt	1.16
Cc1ccc(CNC(=O)CSc2ccsc2[N+](=O)[O-])cc1	-3.5	133.5*	1	51.9	-15.2	1.6
Cc1oc(-c2nc3ccccc3n2C)cc1C(=O)c1ccccc1	90.0*	63.6	0.1	190.0*	nt	2.63
Cc1cc(Cl)ccc1OCc1cn2cccnc2n1	47.8	133.0*	0.5	93.6	3.8	2.98
CCCNc1nc(N)nc(-c2cc(Cl)ccc2OC)n1	-2.2	96.8	1	-5.8	3.0	0.82
O=C(NCCC1=CCCCC1)NC1CCCCC1	22.1	143.9*	0.8	81.6	nt	4.46*
COc1ccc(/C=N/Nc2cc(N(C)C)nc(N(C)C)n2)cc1	-2.4	104.8	1	1.4	-25.8	0.96
O=C(COC(=O)c1cccc(S(=O)(=O)NCc2ccccc2)c1)c1ccc2c(c1)OCCO2	53.5*	101.6	0.5	3.5	nt	0.77
CCC(=O)Nc1cccc(-c2nc3ccccc3o2)c1	0.0	109.1	1	-12.8	nt	1.47
CCOc1ccc2nc(NC(=O)C3CCCO3)sc2c1 (centres undefined)	42.8	140.0*	0.6	157.9*	nt	4.74*
Cc1ccc(C(=O)CSc2nsc(C)c2C#N)cc1	2.6	108.8	1	156.3*	2.2	6.04*
O=C(Nc1ccc2c(c1)CCC2)C1CCCN(c2ncccn2)C1 (centres undefined)	5.1	144.0*	0.9	58.9	18.5	2.65
SMILES	FLuc inh counter	STAT1 act	FLuc act counter	APP 5'UTR act	Pf gamet viab	NF-kB expr up
COc1cccc(OC)c1C1=CC(=O)C[C@H](c2ccc3c(c2)OCO3)C1	nt	nt	nt	nt	6.5	nt
Cc1ccc(C)c(-c2nc3cc(N)ccc3o2)c1	3.5	113.7	1	-21.9	nt	1.12
COC(=O)c1c(N(S(C)(=O)=O)S(C)(=O)=O)sc2c1CCN(c1ncc(C(F)(F)F)cc1Cl)C2	1.1	91.0	1	-6.1	nt	3.38*
CC(=O)c1cccc(Nc2nc(-c3cccc([N+](=O)[O-])c3)cs2)c1	1.1	131.2*	1	1.4	nt	1.53
COC(=O)[C@@](C)(O)C1(C(=O)SC(C)(C)C)CC1	nt	nt	nt	nt	1.9	nt
O=C(CS(=O)(=O)c1ccccc1)c1ccc2c(c1)OCCO2	58.0*	96.7	0.4	100.4	2.4	2.26
CC1(C)Oc2ccc(NC(=O)C3COc4ccccc4O3)cc2O1 (centres undefined)	40.7	119.6	0.6	167.7*	-4.0	4.92*
Oc1ccc(-c2nnc(SCC3CCCCC3)o2)cc1	30.0	119.2	0.7	110.8	14.1	4.89*
O=C(N/N=C/c1c(Cl)cccc1Cl)c1cccc(F)c1	-1.1	113.1	1	12.6	nt	0.97
Cn1cc(C(=O)c2ccccc2)cc1-c1nc2ccccc2n1C	-7.7	93.7	1.1	-2.1	4.8	0.78
O=C(O)c1cccc(CN2C(=O)SC(Nc3cccc4ccccc34)C2=O)c1 (centres undefined)	58.0*	103.5	0.4	37.5	nt	1.02
Cc1cc(C(=O)CSc2nnnn2-c2ccccc2)c(C)n1CC1CCCO1 (centres undefined)	12.2	139.3*	0.9	7.5	-17.7	0.94
CCOC(=O)C(C)Sc1ncc(-c2ccccc2)cn1 (centres undefined)	5.6	106.5	0.9	5.5	3.4	1.86
O=C(Nc1cc2nn(-c3ccccc3)nc2cc1Cl)c1ccco1	6.9	133.4*	0.9	24.5	12.1	1.7
O=C(COC(=O)C1CCN(C(=O)c2ccc(Cl)cc2)CC1)NC1CCS(=O)(=O)C1 (centres undefined)	-5.3	96.7	1.1	-1.2	nt	1.01
Cc1snc(SCC(=O)c2ccc(Cl)cc2)c1C#N	-5.5	112.0	1.1	100.9	19.5	2.55
COc1ccc2c(c1)nc(SCC(O)c1ccccc1)n2C (centres undefined)	2.3	111.4	1	-1.9	nt	1.17
COC(=O)c1ccc(-c2ncc[nH]2)cc1	2.2	102.6	1	19.6	nt	1.35
O=C(Nc1ccc([N+](=O)[O-])cc1)N1CCc2ccccc2C1	nt	nt	nt	nt	3.9	nt
COc1ccc(NC(=O)Nc2nc3ccccc3s2)cc1	nt	nt	nt	nt	-1.1	nt
COc1ccc(-c2nc3c(Br)c(N)c(Br)cc3o2)cc1	29.1	135.3*	0.7	113.2	nt	1.66
Cc1ccc(Nc2cnn(C34CC5CC(CC(CC(=O)O)(C5)C3)C4)c(=O)c2Cl)cc1C	-3.0	97.8	1	0.5	22.2	1.06
Cc1cccc(NC(=O)Nc2ccc(C)cc2Br)c1	3.9	123.4	1	82.2	nt	1.55
O=C(Nc1nc2ccc(F)cc2s1)C1CCCO1 (centres undefined)	13.0	145.6*	0.9	106.1	nt	3.94*
